Assay results as given in PubChem BioAssay.
Values joined by “and” are separate entries in the source; they are usually repeats but may differ in a detail not shown here. Equal values may be shown once. Active and inactive are the calls of the source.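 The calls were made as follows, unless noted: active = viability at or under a set limit in both replicates, limit being median viability minus 3 SD (cut at about 48% in these data, passing the limit was not always enough); inconclusive = at or under the limit in just one replicate; inactive = at or above the limit in both replicates.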

Experiments:
[1] = reduced viability of SK-BR-3 breast cancer cells – cell-based, 24 h, human, pilot screen (AID 572;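 active = viability at or below 10% of carrier control in both of two separate runs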;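 also: compound exposure lasted between 18 and 24 h rather than exactly 24 h; 100% = carrier-treated control wells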); settings: SK-BR-3 viability, CellTiter-Glo luminescence, at 10 µM, stronger effect = lower value
[2] = HUVEC growth inhibition – cell-based, human, primary screen (AID 575;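 active = viability at or below 30% in both replicate assays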;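 also: 100% = median of untreated cell wells with 0.1% DMSO on each plate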); settings: HUVEC proliferation, CellTiter-Glo luminescence, 72 h; at 10 µM; stronger effect = lower value
Procedure, shortened: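 material = primary HUVEC, no more than 12 passages | input = 1250 cells per well | controls = vehicle and MePR control wells | measured by = CTG luminescence | times = 72 h compound incubation | format = collagen-coated 384-well format | read-out = % viability vs DMSO wells | doses = single 10 µM dose, 0.1% DMSO, from 5x medium stock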

[3] = H69AR cell proliferation blockers – human, duplicate replicates, primary screen (AID 580); settings: H69AR lung tumor cells viability, ATP luminescence, 72 h; at 10 µM; stronger effect = lower value;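 also: 100% = mean luminescence of untreated wells and 0% = no signal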
[4] = MRP1 drug-resistance reversers in H69AR cells – cell-based, doxorubicin co-treatment, pilot screen (AID 601;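 active = viability loss from added drug above about 55%, and viability with drug at most 40%, in both replicates, limit read from the data, passing the limit was not always enough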); settings: CellTiter-Glo, 72 h, at 10 µM; for differential viability (reversal): stronger effect = higher value
[5] = yeast transport mutant growth inhibition pilot in 384-well plates, post-Golgi transport modulator project (AID 636; in the data active = inhibition above about 31%); settings: absorbance 615 nm, about 18 h, stronger effect = higher value
[6] = growth suppression of yeast trafficking mutant, preliminary HTS, modulators of trafficking downstream of Golgi apparatus project, 1536-format plate, OD 615 nm (AID 637; in the data active = inhibition above about 30%); settings: yeast transport mutant growth, absorbance 615 nm, 18 h; stronger effect = higher value
[7] = H69AR cells + 2 uM doxorubicin, measured here: viability with 2 uM doxorubicin, stronger effect = lower value
[8] = H69AR cells, compound alone cytotoxicity

Structure (SMILES)	viability [1]	viability [2]	viability [3]	differential viability (reversal) ([4]; H69AR cells + 2 uM doxorubicin)	viability [4, 7]	viability [4, 8]	inhibition [5]	inhibition [6]
CCOC(=O)C1=C(C)Nc2nc(SCC(=O)OC)nn2C1c1cc(F)cc(F)c1 (stereo unspecified)	91.5% (inactive)	75.4% (inactive)	92.9% (inactive)	7.16% (inactive)	85.7%	92.9%	-8.24% (inactive)	2.06% (inactive)
O=C(c1cccs1)N(Cc1ccco1)Cc1cc2ccccc2[nH]c1=O	86% (inactive)	110% (inactive)	82.2% (inactive)	-6.47% (inactive)	88.7%	82.2%	4.19% (inactive)	-4.91% (inactive)
O=C(COc1ccc(S(=O)(=O)NC2CCCCC2)cc1)NCc1ccccn1	65% (inactive)	102% (inactive)	85.6% (inactive)	-3% (inactive)	88.6%	85.6%	-7.26% (inactive)	2.18% (inactive)
CC1CN(C(=O)CSc2ncnc3sccc23)CC(C)O1 (stereo unspecified)	80% (inactive)	103% (inactive)	99.6% (inactive)	-2.15% (inactive)	102%	99.6%	-5.75% (inactive)	0% (inactive)
O=C1C(Cl)=C(NCC2CCCO2)C(=O)N1CCc1ccccc1 (stereo unspecified)	75% (inactive)	111% (inactive)	87.4% (inactive)	8.39% (inactive)	79%	87.4%	-0.82% (inactive)	-4.03% (inactive)
COc1ccc(-c2nnc(SCC(=O)Nc3sc4c(c3C#N)CCC4)n2CC2CCCO2)cc1 (stereo unspecified)	89% (inactive)	97% (inactive)	93.8% (inactive)	19.5% (inactive)	74.4%	93.8%	2.43% (inactive)	-1.43% (inactive)
O=c1oc2cc(O)ccc2c2oc3cc(O)ccc3c12	108% (inactive)	85.1% (inactive)	99.4% (inactive)	6.57% (inactive)	92.8%	99.4%	-5.19% (inactive)	5.17% (inactive)
CC(C)CNS(=O)(=O)c1ccc(CCC(=O)NCc2ccco2)cc1	113% (inactive)	88.6% (inactive)	84.5% (inactive)	-3.21% (inactive)	87.7%	84.5%	-4.93% (inactive)	1.29% (inactive)
CCOCCn1c(CN2CCC(Cc3ccccc3)CC2)nc2c1c(=O)n(C)c(=O)n2C	61% (inactive)	89.7% (inactive)	87.7% (inactive)	29.8% (inactive)	58%	87.7%	-8.22% (inactive)	3.55% (inactive)
CC(=O)c1ccc(-n2nnnc2SCC(=O)N2CCc3ccccc3C2)cc1	94% (inactive)	106% (inactive)	88.9% (inactive)	-12.1% (inactive)	101%	88.9%	-6.3% (inactive)	-14.7% (inactive)
CCn1cc(C2Nc3ccccc3C(=O)N2O)c(C)n1 (stereo unspecified)	93% (inactive)	126% (inactive)	90% (inactive)	-0.465% (inactive)	90.5%	90%	-5.27% (inactive)	-2.91% (inactive)
CC(=O)c1c(C)[nH]c(C(=O)Nc2c(C)n(C)n(-c3ccccc3)c2=O)c1C	82% (inactive)	101% (inactive)	90.2% (inactive)	7.98% (inactive)	82.2%	90.2%	-8.63% (inactive)	0% (inactive)
CCOC(=O)c1c(-c2ccc(C)o2)csc1NC(=O)CN1CCN(CC)CC1	87% (inactive)	88.6% (inactive)	80.2% (inactive)	-6.44% (inactive)	86.7%	80.2%	-7.53% (inactive)	4.18% (inactive)
Cc1ccccc1-n1nnc2c(=O)oc3ccccc3c21	99.5% (inactive)	64.9% (inactive)	85.8% (inactive)	1.29% (inactive)	84.5%	85.8%	-4.47% (inactive)	5.83% (inactive)
COCc1[nH]nc2c1C(c1cc(OC)c(O)c(OC)c1)C(C#N)=C(N)O2 (stereo unspecified)	98% (inactive)	102% (inactive)	93% (inactive)	-2% (inactive)	95%	93%	-10.3% (inactive)	4.03% (inactive)
O=C(O)c1ccc(COc2ccc(Cl)cc2)o1	92% (inactive)	84.7% (inactive)	98.1% (inactive)	9.97% (inactive)	88.1%	98.1%	-0.26% (inactive)	-2.13% (inactive)

Structure (SMILES)	viability [1]	viability [2]	viability [3]	differential viability (reversal) ([4]; H69AR cells + 2 uM doxorubicin)	viability [4, 7]	viability [4, 8]	inhibition [5]	inhibition [6]
CCOC(=O)c1[nH]c2ccc(F)cc2c1NC(=O)C(C)N1CCc2cc(OC)c(OC)cc2C1 (stereo unspecified)	99% (inactive)	57.9% (inactive)	13.5% (active)	-55.2% (inactive)	68.7%	13.5%	-3.42% (inactive)	7.87% (inactive)
Cc1ccc(NC(=O)CC2C(=O)NC3CCCCC3N2C(=O)c2ccc(F)cc2)cc1C (stereo unspecified)	108% (inactive)	100% (inactive)	101% (inactive)	12.5% (inactive)	88.5%	101%	-2.47% (inactive)	3.11% (inactive)
CC(C)NC(=O)c1ccccc1NC(=O)CCS(=O)(=O)Cc1ccccc1	116% (inactive)	107% (inactive)	87.7% (inactive)	-1.34% (inactive)	89.1%	87.7%	-1.64% (inactive)	9.82% (inactive)
COc1ccc(S(=O)(=O)N2CCCC(C(=O)NCc3ccccn3)C2)cc1 (stereo unspecified)	146% (inactive)	96.8% (inactive)	95.5% (inactive)	3.92% (inactive)	91.6%	95.5%	-1.43% (inactive)	-0.66% (inactive)
Cc1cc2cc(CNC(=O)c3ccc4c(c3)OCO4)ccc2[nH]1	102% (inactive)	114% (inactive)	89.1% (inactive)	-3.21% (inactive)	92.3%	89.1%	-1.56% (inactive)	3.61% (inactive)
COCCNC(=O)NC(=O)COC(=O)Cc1ccc2c(c1)OCCO2	81% (inactive)	111% (inactive)	99.2% (inactive)	6.6% (inactive)	92.6%	99.2%	-2.88% (inactive)	3.82% (inactive)
C=CCNc1nnc(SC2CC(=O)N(c3ccc(OC)cc3)C2=O)s1 (stereo unspecified)	107% (inactive)	108% (inactive)	103% (inactive)	-8.79% (inactive)	111%	103%	-1.92% (inactive)	0.73% (inactive)
O=c1c(O)c(-c2ccc(O)cc2O)oc2cc(O)cc(O)c12	94% (inactive)	97.5% (inactive)	97.4% (inactive)	-2.28% (inactive)	99.6%	97.4%	-3.77% (inactive)	-1.33% (inactive)
C[C@@H]1C[C@H]2[C@@H]3C[C@H](F)C4=CC(=O)C=C[C@]4(C)[C@@]3(F)[C@@H](O)C[C@]2(C)[C@@]1(O)C(=O)COC(=O)C(C)(C)C	103% (inactive)	76.9% (inactive)	79.5% (inactive)	-7.82% (inactive)	87.3%	79.5%	-3.38% (inactive)	-11.3% (inactive)
CCCCOc1cc(C(=O)NCCN(CC)CC)c2ccccc2n1	99% (inactive) and 112% (inactive)	53.4% (inactive) and 59.6% (inactive)	89.5% (inactive) and 84.4% (inactive)	8.11% (inactive) and 17.8% (inactive)	81.4% and 66.6%	89.5% and 84.4%	-2.86% (inactive) and -0.26% (inactive)	0.33% (inactive) and 6.5% (inactive)
CCOC(=O)c1c(C(F)(F)C(F)(F)C(F)(F)C(F)(F)F)n[nH]c1C	63% (inactive)	79.5% (inactive)	76.8% (inactive)	25.1% (inactive)	51.7%	76.8%	-5.75% (inactive)	4% (inactive)
NC(=O)C1CCN(c2nc(-c3ccccc3)nc3ccccc23)CC1	114% (inactive)	77.2% (inactive)	66.3% (inactive)	-2.88% (inactive)	69.2%	66.3%	-3.15% (inactive)	-4.03% (inactive)
CCOc1ccc(-c2c(C#N)c(N)nc3c2c(=O)n(C)c(=O)n3C)cc1OC	114% (inactive)	86% (inactive)	94.7% (inactive)	2.56% (inactive)	92.1%	94.7%	-6.44% (inactive)	6.77% (inactive)
Cc1cc(C(=O)N2CCCc3ccccc32)no1	98% (inactive)	102% (inactive)	105% (inactive)	14.4% (inactive)	90.3%	105%	-2.27% (inactive)	1.27% (inactive)
CCOC(=O)C1CN(S(=O)(=O)c2ccc(C)cc2)CCN1S(=O)(=O)c1ccc(C)cc1 (stereo unspecified)	100% (inactive)	101% (inactive)	84.5% (inactive)	-16.3% (inactive)	101%	84.5%	-2.6% (inactive)	-1.8% (inactive)
COc1ccc2c(c1)c(CC(=O)O)c(C)n2C(=O)c1ccc(Cl)cc1	99% (inactive)	69.3% (inactive)	95.6% (inactive)	3.25% (inactive)	92.3%	95.6%	-4.16% (inactive)	0.5% (inactive)
